Calls of active or inactive are those of the source. No cut-off for these calls is given here.
Legend:
Staphylococcus aureus = assay: Antibacterial activity against Staphylococcus aureus assessed as inhibition of growth after 18 hrs by broth culture method; assay type: functional
Summary of the method: (§1)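 Broth dilution in 0.5 mL Sensitivity Test Broth, inoculated with 0.2 mL of a 10^-4 dilution of an 18-h broth culture. MIC read after 18-h incubation as the lowest concentration preventing growth.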

Escherichia coli = assay: Antibacterial activity against Escherichia coli assessed as inhibition of growth after 18 hrs by broth culture method; assay type: functional; summary of the method: as §1
[1] = molecular target: D-alanyl-D-alanine carboxypeptidase (Streptomyces sp. R61) (UniProt P15555); assay: Inhibition of Streptomyces R61 DD-carboxypeptidase using Ac2-L-Lys-D-Ala-D-Ala as substrate at 10 to 100 ug/ml
D-alanyl-D-alanine carboxypeptidase (Streptomyces sp. R61), sequence (P15555 whole entry): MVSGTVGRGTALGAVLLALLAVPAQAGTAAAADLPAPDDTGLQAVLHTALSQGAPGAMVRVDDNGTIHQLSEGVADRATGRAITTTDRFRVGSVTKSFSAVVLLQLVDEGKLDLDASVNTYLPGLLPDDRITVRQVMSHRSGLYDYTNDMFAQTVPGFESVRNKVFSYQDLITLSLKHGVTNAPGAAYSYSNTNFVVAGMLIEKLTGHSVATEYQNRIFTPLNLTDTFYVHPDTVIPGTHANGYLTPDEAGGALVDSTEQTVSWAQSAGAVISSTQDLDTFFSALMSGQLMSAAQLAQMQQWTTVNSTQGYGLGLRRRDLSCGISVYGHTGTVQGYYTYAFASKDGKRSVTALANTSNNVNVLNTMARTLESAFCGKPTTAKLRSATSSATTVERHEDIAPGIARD
Summary of the method: (§2)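 Enzymes tested for release of D-alanine, measured with D-amino acid oxidase. Compounds assayed at 10 and 100 μg/mL. Substrates: Ac2-L-Lys-D-Ala-D-Ala for the Streptomyces R61 enzyme; UDP-N-acetylmuramyl-L-alanyl-meso-diaminopimeloyl-D-alanyl-D-alanine for the B. stearothermophilus and S. typhimurium enzymes.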

[2] = tested on: Salmonella enterica subsp. enterica serovar Typhimurium; assay: Inhibition of Salmonella typhimurium DD-carboxypeptidase using UDP-N-acetylmuramyl-L-alanyl-meso-diaminopimeloyl-D-alanyl-D-alanine as substrate at 10 to 100 ug/ml; summary of the method: as §2
[3] = molecular target: T1, D-alanyl-D-alanine carboxypeptidase DacA (Geobacillus stearothermophilus) (UniProt Q05523); assay: Inhibition of Bacillus stearothermophilus DD-carboxypeptidase using UDP-N-acetylmuramyl-L-alanyl-meso-diaminopimeloyl-D-alanyl-D-alanine as substrate at 10 to 100 ug/ml; summary of the method: as §2
T1 sequence (whole entry): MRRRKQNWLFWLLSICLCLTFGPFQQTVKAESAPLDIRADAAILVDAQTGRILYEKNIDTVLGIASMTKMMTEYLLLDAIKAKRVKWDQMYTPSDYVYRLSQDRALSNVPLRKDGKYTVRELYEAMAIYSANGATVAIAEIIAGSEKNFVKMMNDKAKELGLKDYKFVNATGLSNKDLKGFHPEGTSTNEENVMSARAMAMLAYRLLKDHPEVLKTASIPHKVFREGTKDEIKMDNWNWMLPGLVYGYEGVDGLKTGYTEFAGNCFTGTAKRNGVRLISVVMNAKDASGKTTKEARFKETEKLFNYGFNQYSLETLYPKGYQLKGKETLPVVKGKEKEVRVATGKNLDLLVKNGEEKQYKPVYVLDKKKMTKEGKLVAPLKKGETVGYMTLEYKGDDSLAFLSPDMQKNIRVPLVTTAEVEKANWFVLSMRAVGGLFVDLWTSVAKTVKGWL

MIC (Staphylococcus aureus): > 500 µg/mL
MIC (Escherichia coli): > 500 µg/mL
inhibition [1]: inactive
inhibition [2]: inactive
inhibition [3]: inactive
SMILES: CC(=O)NCCCC[C@H](NC(=O)CI)C(=O)N[C@H](C)C(=O)N[C@H](C)C(=O)O

— ChEMBL document CHEMBL3272093, “Antibacterial halogenoacetyl derivatives of amino acids and simple peptides” (1977)
